Experimental findings from ChEMBL document CHEMBL3271988, “Nitrogen analogues of 1,4-benzoquinones. Activities against the ascitic sarcoma 180 of mice” (J Med Chem, 1978) are described below.

Active and inactive are the calls of the source. No cut-off for these calls is given here.

Data set [1] deals with Sarcoma-180. Nature of the data set: Antitumor activity against mouse Sarcoma 180 cells allografted in Swiss mouse assessed as survival time at 9 mg/kg, ip three doses were given at 24 hrs interval starting 24 hrs after allograft injection relative to control. Conditions: route intraperitoneal. The class given is functional. The method, boiled down:
(§1)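 Swiss mice inoculated ip with 10^6 ascitic sarcoma 180 cells. Compound given ip daily ×3 at 24-h intervals, starting 24 h after inoculation. Controls received isotonic saline on the same schedule; 6 mice per group. Mice alive at 60 days counted as 60 days in mean survival (±SD).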

The subject of data set [2] is Sarcoma-180. Nature of the data set: Antitumor activity against mouse Sarcoma 180 cells allografted in Swiss mouse at 9 mg/kg, ip three doses were given at 24 hrs interval starting 24 hrs after allograft injection relative to control. It is filed as functional. The settings on record: route intraperitoneal. The method, boiled down:
(§2)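 Swiss mice given 10^6 ascitic sarcoma 180 cells ip; three ip doses at 24-h intervals starting 24 h later; controls received isotonic salt solution on the same schedule. […] Cures = alive without cancer cells at 60 days.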

A short description of data set [3]: Half life of the compound in water at pH 7 at 25 degC by spectrophotometry. It is filed as physicochemical. The method, boiled down: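 Compound dissolved in absolute ethanol, then diluted into 0.01 M Tris buffer brought to pH 7 with HCl, 25 °C. Absorbance at λmax followed over hours or days; log absorbance vs time fitted by least squares, rate constant and half-time taken from the slope.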

The nature of data set [4]: Acute toxicity in single ip dosed Swiss mouse assessed as death up to 5 days. Conditions: in vivo. It is filed as organism-based. In short, it runs like this:
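Male Swiss mice given one ip dose. LD50 taken as the single dose killing 50% of animals within 5 days.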

In data set [5] the test system is Sarcoma-180. The data set can be described thus: Antitumor activity against mouse Sarcoma 180 cells allografted in Swiss mouse assessed as survival at 9 mg/kg, ip three doses were given at 24 hrs interval starting 24 hrs after allograft injection measured after 5 days. It is filed as functional, organism-based. On the set-up: dose 9 mg/kg. In short, it runs like this:
(§3)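 Swiss mice were injected ip with 10^6 ascitic sarcoma 180 cells. Three daily ip doses followed, the first 24 h after cell injection. The read-out was the number of mice surviving at 5 days, out of 6 treated.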

For data set [6], the system named is Sarcoma-180. The data set can be described thus: Antitumor activity against mouse Sarcoma 180 cells allografted in Swiss mouse assessed as weight gain at 9 mg/kg, ip three doses were given at 24 hrs interval starting 24 hrs after allograft injection measured after 3 days relative to control. The class given is functional. The settings on record: route intraperitoneal. The method, boiled down:
(§4)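 Ascitic sarcoma 180 model in Swiss mice: 10^6 cells ip, then three ip doses at 24-h intervals beginning 24 h later. Mice were weighed 1 day after cell injection and again 3 days later (24 h after the third dose). Percent weight gain of treated mice was compared with saline-treated controls on the same schedule.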

For data set [7], the system named is Sarcoma-180. Nature of the data set: Antitumor activity against mouse Sarcoma 180 cells allografted in Swiss mouse assessed as cure at 9 mg/kg, ip three doses were given at 24 hrs interval starting 24 hrs after allograft injection measured after 60 days. It is filed as functional, organism-based. On the set-up: dose 9 mg/kg. The method, boiled down: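 Swiss mice given 10^6 ascitic sarcoma 180 cells ip. Starting 24 h later, three ip doses were given 24 h apart. Controls got isotonic salt solution on the same schedule. A cure was a mouse alive with no evidence of cancer cells 60 days after cell injection, reported per 6 mice.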

A short description of data set [8]: Redox potential of the compound in alcohol-water solution. Conditions: buffer.
Data set [9] relates to Sarcoma-180. The data set can be described thus: Antitumor activity against mouse Sarcoma 180 cells allografted in Swiss mouse assessed as survival time at 22.5 mg/kg, ip three doses were given at 24 hrs interval starting 24 hrs after allograft injection relative to control. The settings on record: route intraperitoneal. It is filed as functional. In short, it runs like this: as §1

The subject of data set [10] is Sarcoma-180. The data set can be described thus: Antitumor activity against mouse Sarcoma 180 cells allografted in Swiss mouse at 22.5 mg/kg, ip three doses were given at 24 hrs interval starting 24 hrs after allograft injection relative to control. It is filed as functional. Conditions: route intraperitoneal. In short, it runs like this: (§5)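 Swiss mice received 10^6 ascitic sarcoma 180 cells ip, then three ip doses 24 h apart starting at 24 h. Controls got isotonic salt solution on the same schedule. T/C% is mean survival time of treated over controls (6 mice per group).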

In data set [11] the test system is Sarcoma-180. The data set can be described thus: Antitumor activity against mouse Sarcoma 180 cells allografted in Swiss mouse assessed as weight gain at 22.5 mg/kg, ip three doses were given at 24 hrs interval starting 24 hrs after allograft injection measured after 3 days relative to control. It is filed as functional. Conditions: route intraperitoneal. In short, it runs like this: as §4

The test system of data set [12] is Sarcoma-180. Nature of the data set: Antitumor activity against mouse Sarcoma 180 cells allografted in Swiss mouse assessed as survival time at 90 mg/kg, ip three doses were given at 24 hrs interval starting 24 hrs after allograft injection relative to control. The class given is functional. The settings on record: route intraperitoneal. The method, boiled down: as §1

In data set [13] the test system is Sarcoma-180. The data set can be described thus: Antitumor activity against mouse Sarcoma 180 cells allografted in Swiss mouse at 90 mg/kg, ip three doses were given at 24 hrs interval starting 24 hrs after allograft injection relative to control. The settings on record: route intraperitoneal. It is filed as functional. The method, boiled down: as §2
Data set [14] relates to Sarcoma-180. The data set can be described thus: Antitumor activity against mouse Sarcoma 180 cells allografted in Swiss mouse assessed as survival at 90 mg/kg, ip three doses were given at 24 hrs interval starting 24 hrs after allograft injection measured after 5 days. It is filed as functional, organism-based. Also on record: dose 90 mg/kg. In short, it runs like this: as §3

Data set [15] has as its system Sarcoma-180. Nature of the data set: Antitumor activity against mouse Sarcoma 180 cells allografted in Swiss mouse assessed as weight gain at 90 mg/kg, ip three doses were given at 24 hrs interval starting 24 hrs after allograft injection measured after 3 days relative to control. The class given is functional. Conditions: route intraperitoneal. In short, it runs like this:
as §4

In data set [16] the test system is Sarcoma-180. Nature of the data set: Antitumor activity against mouse Sarcoma 180 cells allografted in Swiss mouse assessed as survival time at 5 mg/kg, ip three doses were given at 24 hrs interval starting 24 hrs after allograft injection relative to control. The settings on record: route intraperitoneal. The class given is functional. The method, boiled down:
as §1

The subject of data set [17] is Sarcoma-180. The data set can be described thus: Antitumor activity against mouse Sarcoma 180 cells allografted in Swiss mouse at 5 mg/kg, ip three doses were given at 24 hrs interval starting 24 hrs after allograft injection relative to control. It is filed as functional. The settings on record: route intraperitoneal. In short, it runs like this:
as §5

Data set [18] concerns Sarcoma-180. The data set can be described thus: Antitumor activity against mouse Sarcoma 180 cells allografted in Swiss mouse assessed as survival at 5 mg/kg, ip three doses were given at 24 hrs interval starting 24 hrs after allograft injection measured after 5 days. The class given is functional, organism-based. Also on record: dose 5 mg/kg. The method, boiled down: as §3

In data set [19] the test system is Sarcoma-180. The data set can be described thus: Antitumor activity against mouse Sarcoma 180 cells allografted in Swiss mouse assessed as weight gain at 5 mg/kg, ip three doses were given at 24 hrs interval starting 24 hrs after allograft injection measured after 3 days relative to control. It is filed as functional. The settings on record: route intraperitoneal. In short, it runs like this:
as §4

For orientation: T/C means the result in the treated group divided by that in the control group, in per cent. The term half-life denotes the time in which the quantity being followed falls by half. Low values mean fast loss, high ones slow loss. The LD50 is the dose expected to kill half of the subjects tested. Regarding `O=C1C(Br)=CC(=NBr)C=C1Br`, the Survival in the data set with Sarcoma-180 [1] was 22.8 days. In addition, the T/C in the data set with Sarcoma-180 [2] is on record as 178%. In data set [3], this molecule showed a half-life of 10.4 h. Further, the LD50 at 120 h in data set [4] was 25 mg/kg. Also, in the data set on Sarcoma-180 [5], the outcome was Active. Besides, the Activity in the data set with Sarcoma-180 [6] was -3%. In addition, the outcome with Sarcoma-180 [7] was inactive. In addition, the Redox potential in data set [8] is reported as 0.678 V.

Turning to `O=C1C(Br)=CC(=NCl)C=C1Br`, the Survival in the data set on Sarcoma-180 [9] was 41 days. This molecule showed a T/C in the data set on Sarcoma-180 [10] of 218%. In [3], the half-life was 23.3 h. The LD50 at 120 h in [4] amounted to 63 mg/kg. For the same molecule, in the data set on Sarcoma-180 [11], the Activity is -25%. In addition, the Redox potential in [8] worked out at 0.665 V.

For `O=C1C=C/C(=N/O)C(Cl)=C1`, the Survival in the data set on Sarcoma-180 [12] is 39 days. In the data set with Sarcoma-180 [13], this molecule returned a T/C of 304%. The LD50 at 120 h in data set [4] worked out at 380 mg/kg. Besides, in the data set with Sarcoma-180 [14], the result was Active. The Activity in the data set on Sarcoma-180 [15] is on record as -2.4%. In data set [8], this molecule gave a Redox potential of 0.537 V.

For `O=C1C=CC(=NCl)C=C1`, the Survival in the data set with Sarcoma-180 [16] came out at 40.5 days. The same molecule showed a T/C with Sarcoma-180 [17] of 246%. Also, the half-life in [3] was 35.3 h. For the same molecule, the LD50 at 120 h in data set [4] was 12.5 mg/kg. Besides, in the data set with Sarcoma-180 [18], the result was Active. Besides, in the data set on Sarcoma-180 [19], the Activity was -6.9%. In data set [8], this molecule had a Redox potential of 0.652 V.
